Screening results from PubChem BioAssay.
Compounds with a hit are over-represented: about 4.2% of the library has one in this group of screens.
SKKanGAS inh – SKKanGAS growth inhibition; S. pyogenes SKKanGAS, kanamycin growth, BacTiter-Glo, 6 h; inhibition, % at 7.5 µM; 300,000 tested, 1.3% active;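 active = mean replicate score, as percent of positive control median, at least 50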;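 also: strain carries kanamycin resistance gene driven by streptokinase promoter and grows in 40 µg/ml kanamycin; loss of luminescence reflects streptokinase promoter inhibition or plain growth inhibition; 0% = median of DMSO wells and 100% = positive control at its reference dose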
Cl transport mod – modulates chloride dependent transport by human KCC2; 190,000 tested, 2.2% active; KCC2 cells, thallium flux FluoZin-2 fluorescence; AID 1456; Q9H2X9; B-score of Tl+ flux slope (higher = more flux/activation; lower = inhibition) at 10 µM;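 active = thallium flux slope and its plate-corrected score both differing from the plate sample mean at a set confidence after two filtering rounds, in either direction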;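 also: slope of fluorescence scaled to starting intensity during 10 to 20 s after thallium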
Rad51 HR inh – blocks human Rad51 in homologous recombination; Q06609; hRad51 DNA strand exchange, fluorescence dequenching; inhibition, % at 10 µM; 200,000 tested, 0.085% active; AID 1385;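 active = inhibition above 40% at the single screening dose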;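 also: 0% = DMSO control wells and 100% = blanks with heterologous ssDNA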
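material = hRad51 filaments on single-stranded DNA | timing = filaments 15 min 37 °C, then compound 30 min | signal = FRET fluorescence dequenching, excitation 485 nm, emission 520 nm | benchmarks = control wells and blank wells on each plate | evaluation = percent inhibition relative to plate controls and blanks | compound = 10 µM final, single point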
Autophagy HCS – modulators of autophagy; calls only at 10 µM (by protocol); 190,000 tested, 0.98% active; MEF GFP-LC3 puncta imaging; test concentration mostly 10 µM;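 active = percentage of spot-positive cells more than 3 SD above its plate mean, without a fluorescence outlier flag or 80% toxicity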;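 also: spot-positive cell cutoff set from DMSO-treated cells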
WT yeast gro inh – growth inhibition of WT yeast, mitochondrial fusion screen; mitochondrial fusion phenotypic screen, WT strain; inhibition, % at 10 µM; 190,000 tested, 2.1% active; in the data active = inhibition above about 58%; tested in S. cerevisiae
Insulin prom up – MIN6 insulin promoter up-regulation; MIN6 insulin promoter-GFP reporter, high-content imaging; hits give high values; z-score at 5 µM; 190,000 tested, 0.3% active;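 active = z-score above 3 at 5 µM with at least 500 cells counted in the well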
* marks the source's active call; other numbers are inactive results; i = inactive; . = not tested or not shown; + = active, no number.

SMILES | SKKanGAS inh | Cl transport mod | Rad51 HR inh | Autophagy HCS | WT yeast gro inh | Insulin prom up
CC(C)N=C(NS(=O)(=O)c1ccc(Br)cc1)c1ccc(Cl)cc1 | 2 | 0.47 | . | i | -4 | .
Cc1cccc(C(=O)N=c2c(C#N)cc3c(=O)n4cccc(C)c4nc3n2Cc2ccco2)c1 | 29 | 0.017 | -6 | + | 1 | 0.36
COc1ccccc1N1CCN(c2ncc(C(=O)N3CCN(c4cccc(Cl)c4)CC3)c3ccccc23)CC1 | 21 | 1.2 | 6 | i | 59* | .
O=C(N/N=C/c1cc(Br)ccc1O)c1ccccc1Cl | 68* | -0.76 | 6 | i | 16 | -0.17
CSc1nc2c(cnn2-c2ccccc2)c(=O)n1N | 1 | 1.2 | 10 | i | -7 | 0.13
CCNc1nc(SCCOc2ccc(Cl)cc2Cl)nc(N(C)C)n1 | 10 | -0.036 | 25 | i | 64* | -1.7
CSC1=NSC2=NC(=O)/C(=C\c3coc4ccccc4c3=O)C(=N)N12 | . | i | i | i | -13 | .
COc1ccc(-n2c(-c3ccc(Br)cc3)nc(=S)c3c2CCCC3)cc1 | 4 | -1 | -6 | i | 63* | -1.5
Cc1noc(C)c1COc1ccccc1C(=O)NNC(=O)C(C)Oc1ccccc1F (centres undefined) | -5 | . | . | . | . | .
C[C@@H](C(=O)NC1CCCC1)N1C(=O)N2CCc3c([nH]c4ccccc34)[C@@]2(C)C1=O | -4 | . | . | . | . | .
OC1(c2cccc(C(F)(F)F)c2)CCN(c2ncnc3c2[nH]c2ccccc23)CC1 | 28 | . | . | + | 85* | .
CCC(=O)NNc1ccc(Br)cc1 | 8 | -0.71 | -2 | i | 69* | -0.26
Cc1cc(C)n(-c2ccc(C(=O)N3CCC(CO)(Cc4ccccc4)CC3)cc2)n1 | 5 | -0.43 | 2 | i | 1 | -0.39
CCOc1cc(/C=N/Nc2cc(C)nc(-n3nc(C)cc3C)n2)ccc1O | 66* | 1.6 | 7 | . | . | -1.4
OC(CNCc1ccc(-c2ccccc2)cc1)c1ccccc1 (centres undefined) | -6 | 0.071 | 4 | i | 60* | 0.12
COP(=O)(OC)C(NC(=O)Nc1ccccc1)c1ccccc1 (centres undefined) | -1 | 0.55 | -10 | . | . | 0.41
COc1ccc(C2C(C#N)=C(C)NC3=C2S(=O)(=O)c2ccccc23)cc1 (centres undefined) | 3 | 0.049 | 2 | i | 58* | -0.48
O=C(CCc1nc(-c2ccccc2)no1)NCCc1ccccc1 | -7 | -2.5 | -5 | i | 62* | .
COc1ccc(/C=C2/SC(=S)N(CC(=O)O)C2=O)cc1OCc1ccc(Cl)cc1 | 17 | . | . | . | . | .
CC(C)N(C(=O)CSc1ncnc2sc(-c3ccccc3)cc12)C(C)C | 14 | 7.1* | 10 | i | 4 | .
Cc1cccc(OCc2n[nH]c(=S)n2-c2ccccc2)c1 | 2 | 0.088 | 16 | i | 13 | 0.13
CCc1ccc(CN2CCCC(CNS(=O)(=O)c3ccc(OC)cc3)C2)cc1 (centres undefined) | 1 | 0.21 | . | + | 4 | -0.56
COc1ccc(C(=O)N/N=C/c2sc3ccccc3c2O)cc1 | 33 | 0.32 | -182 | i | -8 | -0.23
Cc1c(Cl)cccc1NC(=S)NCCC(c1ccccc1)c1ccccc1 | 79* | -0.057 | 3 | i | 78* | 0.09
CN(C)S(=O)(=O)c1ccc(C(=O)Nc2nnc(-c3ccco3)o2)cc1 | 15 | -0.18 | 3 | i | -6 | -0.24
SMILES | SKKanGAS inh | Cl transport mod | Rad51 HR inh | Autophagy HCS | WT yeast gro inh | Insulin prom up
C=CCN1C(=O)C(CC(=O)O)SC1=Nc1ccc(C)cc1 (centres undefined) | -1 | . | -21 | i | 6 | -0.42
Cc1ccc2nc3cc([N+](=O)[O-])cc([N+](=O)[O-])c3cc2c1 | . | -0.48 | -3 | + | 27 | .
CCC(C)(C)n1nnnc1C(c1cc2cc(C)cc(C)c2[nH]c1=O)N1CCCC1 (centres undefined) | . | -0.083 | -11 | i | -17 | -0.03
COc1ccccc1-c1noc(-c2ccccc2C(=O)Nc2ccccc2)n1 | -2 | . | -6 | i | 10 | 0.66
CC1CN(C)C(C)c2c1oc1ccc([N+](=O)[O-])cc21 (centres undefined) | -4 | -1.8 | 26 | + | -10 | -0.23
CCC(OC(=O)c1nsc(Cl)c1Cl)C(=O)NCc1cccs1 (centres undefined) | -3 | 0.67 | 2 | i | -17 | .
COC(=O)N1c2ccccc2C=Cc2ccccc21 | -2 | . | . | . | . | .
c1ccc(-c2nc(N3CCCCC3)nc3ccccc23)cc1 | 33 | 1.9 | 1 | i | 68* | .
O=C(O)c1ccc2c3c(ncnc13)-c1ccccc1C2=O | 59* | 1.9 | . | i | -11 | 0.47
O=C(NCc1ccccc1Cl)c1cc(C(=O)C2CC2)c[nH]1 | -4 | . | . | . | . | .
CC(/C=C1\SC(=S)N(CCC(=O)Nc2nc(C)cs2)C1=O)=C\c1ccccc1 | 16 | -0.16 | -13 | . | . | -0.18
O=C(c1cc(-c2ccccc2)nc2ccccc12)N1CCN(c2ccccc2O)CC1 | 67* | . | . | . | . | .
O=C(O)c1cncc(C#Cc2ccccc2)c1 | 0 | . | . | . | . | .
Cc1cc(N/N=C/c2ccc([N+](=O)[O-])o2)nc2ccccc12 | 20 | . | 6 | + | 2 | .
Cc1cn(-c2cc(NC(=O)c3ccc(C)c(NC(=O)c4cccc(-c5cn[nH]c(=O)c5)c4)c3)cc(C(F)(F)F)c2)cn1 | 24 | . | . | . | . | .
Cc1ccc(Cl)cc1NC(=S)N(Cc1ccccc1)Cc1cccnc1 | 3 | -0.27 | 6 | i | 19 | -0.84
CC(=O)c1ccc(-c2ccccc2[C@H]2[C@H]3C=CC[C@@H](C)[C@@H]3C(=O)N2Cc2ccccc2)cc1 | 24 | -1.1 | -4 | . | . | .
Cc1ccc(Nc2nc(-c3c(C)nc4ncccn34)cs2)cc1 | -4 | 0.029 | -2 | i | -4 | .
COC(=O)c1c(-c2cccnc2)csc1NC(=O)c1ccc2c(c1)OCO2 | 27 | . | . | . | . | .
CCOP(=O)(OCC)C(Nc1ccc(F)cc1)c1ccccc1 (centres undefined) | -1 | -0.14 | 17 | . | . | -0.18
O=C(CCCSc1ccccc1)Nc1nc(-c2ccccn2)cs1 | 105* | -1.7 | 1 | i | 69* | 1.1
COc1ccc(/C=C/c2nc3ccccc3n2C)cc1 | 66* | -3 | 26 | i | 86 | -0.25
